Format in all cases: functional, cell-based
Holding throughout (details): Homo sapiens

The subject of test [1] is MES-SA/Dx5. The test is described as follows: The compound was evaluated for the growth inhibition of Dx5 cell lines using MTT assay. A digest of the protocol: (§1)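 MTT assay: MES-SA (uterine tumor) or P-gp-overexpressing MES-SA/Dx5 cells seeded at 80,000 cells/mL, grown 24 h at 37 C in humidified 5% CO2, then drug-exposed at serial dilutions for 72 h. MTT (5 mg/mL stock in PBS) added for 3 h, formazan dissolved in 0.1 N HCl-isopropanol, absorbance read at 570 nm. IC50 from plotted data, mean of 8-16 determinations.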
On the technique in general: Tetrazolium dyes change colour on reduction, which living cells bring about.

Test [2] relates to MES-SA/Dx5. Put plainly: The compound was evaluated for the growth inhibition of Dx5 w/PSC cell lines using MTT assay. A digest of the protocol: as §1
In another test the test system is MES-SA. The test is described as follows: The compound was evaluated for the growth inhibition of MES-SA uterine tumor cell lines using MTT assay. Put shortly: as §1

In general, IC50 refers to the concentration needed to halve the response being measured.

Take `COc1cccc2c1C(=O)c1c(O)c3c(c(O)c1C2=O)C[C@@](O)(C(C)=O)C[C@@H]3OC1CC(NC(=O)c2ccccc2C(=O)NCCC(=O)O[C@@H]2C[C@@H]3OC[C@]3(OC(C)=O)C3[C@@H](OC(=O)c4ccccc4)[C@@]4(O)C[C@@H](OC(=O)[C@@H](O)[C@H](NC(=O)c5ccccc5)c5ccccc5)C(C)=C([C@H](OC(C)=O)C(=O)[C@]32C)C4(C)C)C(O)C(C)O1` (stereo partly specified): the IC50 is 16 µM with MES-SA/Dx5 [1], 0.036 µM in the test on MES-SA/Dx5 [2] and 0.099 µM in the test on MES-SA.

For `COc1cccc2c1C(=O)c1c(O)c3c(c(O)c1C2=O)C[C@@](O)(C(C)=O)C[C@@H]3OC1CC(NC(=O)CCCC(=O)NCCC(=O)O[C@@H]2C[C@@H]3OC[C@]3(OC(C)=O)C3[C@@H](OC(=O)c4ccccc4)[C@@]4(O)C[C@@H](OC(=O)[C@@H](O)[C@H](NC(=O)c5ccccc5)c5ccccc5)C(C)=C([C@H](OC(C)=O)C(=O)[C@]32C)C4(C)C)C(O)C(C)O1` (stereo partly specified), the IC50 is > 50 µM with MES-SA/Dx5 [1], 1.1 µM with MES-SA/Dx5 [2] and 0.95 µM with MES-SA.

Consider `COc1cccc2c1C(=O)c1c(O)c3c(c(O)c1C2=O)C[C@@](O)(C(C)=O)C[C@@H]3OC1CC(NC(=O)c2ccc(C(=O)NCCC(=O)O[C@@H]3C[C@@H]4OC[C@]4(OC(C)=O)C4[C@@H](OC(=O)c5ccccc5)[C@@]5(O)C[C@@H](OC(=O)[C@@H](O)[C@H](NC(=O)c6ccccc6)c6ccccc6)C(C)=C([C@H](OC(C)=O)C(=O)[C@]43C)C5(C)C)cc2)C(O)C(C)O1` (stereo partly specified), for which the half-maximal inhibitory concentration (IC50) in the test on MES-SA/Dx5 [1] worked out at 10 µM; in the test with MES-SA/Dx5 [2], 1 µM; in the test with MES-SA it was 1 µM.

For the compound `COc1cccc2c1C(=O)c1c(O)c3c(c(O)c1C2=O)C[C@@](O)(C(C)=O)C[C@@H]3OC1CC(NC(=O)CCCCC(=O)NCCC(=O)O[C@@H]2C[C@@H]3OC[C@]3(OC(C)=O)C3[C@@H](OC(=O)c4ccccc4)[C@@]4(O)C[C@@H](OC(=O)[C@@H](O)[C@H](NC(=O)c5ccccc5)c5ccccc5)C(C)=C([C@H](OC(C)=O)C(=O)[C@]32C)C4(C)C)C(O)C(C)O1` (stereo partly specified), the IC50 with MES-SA/Dx5 [1] is > 50 µM; in the test with MES-SA, 2.3 µM.

For the compound `COc1cccc2c1C(=O)c1c(O)c3c(c(O)c1C2=O)C[C@@](O)(C(C)=O)C[C@@H]3OC1CC(NC(=O)CCC(=O)NCCC(=O)O[C@@H]2C[C@@H]3OC[C@]3(OC(C)=O)C3[C@@H](OC(=O)c4ccccc4)[C@@]4(O)C[C@@H](OC(=O)[C@@H](O)[C@H](NC(=O)c5ccccc5)c5ccccc5)C(C)=C([C@H](OC(C)=O)C(=O)[C@]32C)C4(C)C)C(O)C(C)O1` (stereo partly specified), the IC50 with MES-SA/Dx5 [1] was > 50 µM; in the test with MES-SA it was 0.7 µM.

Take `COc1cccc2c1C(=O)c1c(O)c3c(c(O)c1C2=O)C[C@@](O)(C(C)=O)C[C@@H]3O[C@H]1C[C@H](N)[C@H](O)[C@H](C)O1` [DAUNORUBICIN]: the IC50 in the test on MES-SA/Dx5 [1] was found to be 2 µM; in the test on MES-SA/Dx5 [2], 0.014 µM; in the test with MES-SA it was 0.021 µM.

For the compound `CC(=O)O[C@H]1C(=O)[C@@]2(C)C([C@H](OC(=O)c3ccccc3)[C@]3(O)C[C@H](OC(=O)[C@H](O)[C@@H](NC(=O)c4ccccc4)c4ccccc4)C(C)=C1C3(C)C)[C@]1(OC(C)=O)CO[C@@H]1C[C@@H]2O.COc1cccc2c1C(=O)c1c(O)c3c(c(O)c1C2=O)C[C@@](O)(C(C)=O)C[C@@H]3OC1CC(N)C(O)C(C)O1` (stereo partly specified) [MIXTURE OF DAUNORUBICIN AND PACLITAXEL], the IC50 in the test on MES-SA/Dx5 [1] was 1 µM; in the test with MES-SA, 0.011 µM.

Consider `CC(=O)O[C@H]1C(=O)[C@@]2(C)[C@H]([C@H](OC(=O)c3ccccc3)[C@]3(O)C[C@H](OC(=O)[C@H](O)[C@@H](NC(=O)c4ccccc4)c4ccccc4)C(C)=C1C3(C)C)[C@]1(OC(C)=O)CO[C@@H]1C[C@@H]2O` [PACLITAXEL], for which the figures for the IC50 in the test with MES-SA/Dx5 [1], in the test on MES-SA/Dx5 [2] and in the test with MES-SA were 2.7 µM, 0.0003 µM and 0.0006 µM, respectively.

The values above are taken from ChEMBL document CHEMBL1133378, “Synthesis and evaluation of daunorubicin-paclitaxel dimers” (Bioorg Med Chem Lett, 2000).
